Data: ChEMBL document CHEMBL5154684 (J Med Chem, 2022)
Blank lines part the entries; values can stand above or below the compound they belong to. Calls of active or inactive are those of the source. No cut-off for these calls is given here.

Columns and labels:
[1] = molecular target: T1, Nuclear factor erythroid 2-related factor 2 (Homo sapiens) (UniProt Q16236); test: Activation of Nrf2 transcriptional activity in HEK293T cells transfected with TK-Renilla reporter vector and cotransfected with ARE-LUC vector measured after 16 hrs by dual-luciferase reporter gene assay; format: cell-based; settings: filed as activator, dose 6-60 µM, DDE = dose-dependent effect
T1 sequence (whole entry): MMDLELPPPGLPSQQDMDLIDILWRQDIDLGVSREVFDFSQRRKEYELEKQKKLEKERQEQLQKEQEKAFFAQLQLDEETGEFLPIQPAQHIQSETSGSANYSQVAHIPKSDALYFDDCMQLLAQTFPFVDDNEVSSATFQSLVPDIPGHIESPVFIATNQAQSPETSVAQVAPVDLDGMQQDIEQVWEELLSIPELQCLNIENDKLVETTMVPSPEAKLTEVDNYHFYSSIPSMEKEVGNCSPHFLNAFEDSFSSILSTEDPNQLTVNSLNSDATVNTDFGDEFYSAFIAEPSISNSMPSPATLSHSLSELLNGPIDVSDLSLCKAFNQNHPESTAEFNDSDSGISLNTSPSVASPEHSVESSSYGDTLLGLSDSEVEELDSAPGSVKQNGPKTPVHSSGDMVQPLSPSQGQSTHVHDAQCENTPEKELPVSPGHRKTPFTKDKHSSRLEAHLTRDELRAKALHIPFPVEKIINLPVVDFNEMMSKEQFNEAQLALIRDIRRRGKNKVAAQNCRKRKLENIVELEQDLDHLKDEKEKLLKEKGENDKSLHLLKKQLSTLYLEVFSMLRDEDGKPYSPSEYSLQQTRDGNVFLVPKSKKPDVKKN
How it was run: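 HEK293T cells were seeded and cultured 16 h, then co-transfected by calcium phosphate with 3×ARE-LUC and TK-Renilla. […] Lysates were read by dual-luciferase. Triplicates, at least twice. CD is the concentration that doubles luciferase over basal.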

Homo sapiens = species on record: Homo sapiens; test: Selectivity ratio of CD for Nrf2 activation in HEK293T cells to IC50 for inhibition of ROCK2 (unknown origin); format: cell-based
How it was run: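 Ratio of CD to ROCK2 IC50. CD is the concentration doubling ARE-luciferase over basal in transfected HEK293T cells after 16 h. […] Reactions were stopped with orthophosphoric acid and captured on P81 filters.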

[2] = molecular target: Rho-associated protein kinase 2 (Homo sapiens, UniProt O75116); test: Inhibition of ROCK2 (unknown origin) using KEAKEKRQEQIAKRRRLSSLRASTSKSGGSQK-peptide as substrate incubated for 30 mins in presence of [gamma-33P]-ATP
Albumin [3] = molecular target: T2, Albumin (Homo sapiens, UniProt P02768); test: Binding affinity to human serum albumin assessed as Stern-Volmer quenching constant by Stern-Volmer plot analysis; format: ADME; settings: isolated protein
[4] = molecular target: T3, Nuclear factor erythroid 2-related factor 2 (Mus musculus) (UniProt Q60795); test: Activation of Nrf2 transcriptional activity in KEAP1+/+ mouse embryonic fibroblast cells assessed as increase in HMOX1 mRNA levels at 20 uM by RT-qPCR analysis; format: cell-based; settings: filed as activator, time 4-24 hrs, TDE = time-dependent effect
T3 sequence (whole entry): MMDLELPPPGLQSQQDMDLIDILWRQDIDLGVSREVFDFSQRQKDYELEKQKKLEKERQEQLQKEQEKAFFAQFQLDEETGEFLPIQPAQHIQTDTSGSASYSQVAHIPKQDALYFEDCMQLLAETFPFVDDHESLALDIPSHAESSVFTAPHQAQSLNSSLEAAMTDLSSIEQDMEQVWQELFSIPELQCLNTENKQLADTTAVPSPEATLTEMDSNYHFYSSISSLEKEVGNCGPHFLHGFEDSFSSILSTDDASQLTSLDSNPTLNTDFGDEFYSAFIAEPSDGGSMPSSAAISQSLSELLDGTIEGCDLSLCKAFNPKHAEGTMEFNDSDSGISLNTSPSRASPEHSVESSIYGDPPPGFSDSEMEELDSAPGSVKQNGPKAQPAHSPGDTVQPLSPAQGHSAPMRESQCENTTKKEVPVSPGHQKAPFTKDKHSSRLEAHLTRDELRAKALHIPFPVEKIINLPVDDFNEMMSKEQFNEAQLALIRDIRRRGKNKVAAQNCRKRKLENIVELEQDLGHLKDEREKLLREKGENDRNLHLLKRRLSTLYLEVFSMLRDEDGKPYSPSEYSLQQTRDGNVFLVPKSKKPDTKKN
How it was run: (§1)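 Keap1+/+ and Keap1–/– MEFs were grown in DMEM with 10% FBS and treated at 20 μM for 4, 8 and 24 h. HMOX1 and NQO1 mRNA measured by qRT-PCR, normalized to β-actin mRNA. n = 4 ± S.E.M., experiments done twice; two-way ANOVA with Bonferroni post hoc.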

[5] = molecular target: T1, Nuclear factor erythroid 2-related factor 2 (Homo sapiens); test: Induction of Nrf2 signalling pathway in ALS patient derived human lymphoblasts harboring SOD1 mutation assessed as increase in NQO1 mRNA level at 20 uM measured after 24 hrs by RT-qPCR analysis; format: cell-based; settings: Lymphoblastoid cell, filed as activator
How it was run: (§2)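 EBV-immortalized lymphoblastoid lines from controls, sALS and SOD1-ALS patients were grown in RPMI-1640 with 10% FBS. They were seeded at 1 × 10^6 cells/mL, serum-starved 12 h, then treated at 20 μM for 24 h. HMOX1 and NQO1 mRNA measured by qRT-PCR, normalized to β-actin mRNA. n = 6–7 controls, 5–6 sALS, 4 SOD1-ALS, ± S.E.M.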

[6] = molecular target: Keap1/Nrf2 (Homo sapiens) (UniProt Q16236+Q14145); test: Inhibition of Nrf2 (unknown origin)/KEAP1 (unknown origin) protein-protein interaction by measuring inflection temperature at 100 uM by differential scanning fluorimetry; format: protein assay
Albumin [7] = molecular target: T2, Albumin; test: Binding affinity to human serum albumin assessed as association constant by Scatchard equation; format: ADME; settings: isolated protein
[8] = molecular target: T1, Nuclear factor erythroid 2-related factor 2 (Homo sapiens); test: Induction of Nrf2 signalling pathway in ALS patient derived human lymphoblasts harboring SOD1 mutation assessed as increase in HMOX1 protein level at 20 uM measured after 24 hrs by immunoblot analysis; format: cell-based; settings: Lymphoblastoid cell, filed as activator
[9] = molecular target: T1, Nuclear factor erythroid 2-related factor 2 (Homo sapiens); test: Induction of Nrf2 signalling pathway in human lymphoblast assessed as increase in HMOX1 mRNA level at 20 uM measured after 24 hrs by RT-qPCR analysis; format: cell-based; settings: Lymphoblastoid cell, filed as activator; how it was run: as §2
[10] = molecular target: T1, Nuclear factor erythroid 2-related factor 2 (Homo sapiens); test: Activation of Nrf2 transcriptional activity in human SH-SY5Y cells assessed as induction of accumulation of Nrf2 in nucleus at 20 uM incubated for 30 to 240 mins by Immunoblotting analysis; format: cell-based; settings: filed as activator, time 60-240 min, in the assay text read “60 to 240 mins” for “30 to 240 mins”
How it was run: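 SH-SY5Y cells treated at 20 μM for 1, 2 and 4 h. Cytosolic and nuclear fractions were prepared by hypotonic NP-40 lysis followed by a nuclear extraction buffer. […] Duplicate, at least twice.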

[11] = Stability in pooled human liver microsomes assessed as intrinsic clearance at 8 uM in presence of NADPH measured upto 60 mins by HPLC-MS analysis; format: ADME, Microsome; settings: 1 h
[12] = molecular target: T1, Nuclear factor erythroid 2-related factor 2 (Homo sapiens); test: Activation of Nrf2 transcriptional activity in human SH-SY5Y cells assessed as increase in NQO1 mRNA expression at 20 uM by RT-qPCR analysis; format: cell-based; settings: filed as activator, time 4-24 hrs, TDE = time-dependent effect
How it was run: (§3)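 SH-SY5Y cells (DMEM/Ham's F12, 10% FBS) were treated at 20 μM for 4, 8 and 24 h. HMOX1 and NQO1 mRNA measured by qRT-PCR, normalized to β-actin mRNA. Mean of n = 4 ± S.E.M., experiments done twice.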

[13] = molecular target: T1, Nuclear factor erythroid 2-related factor 2 (Homo sapiens); test: Induction of Nrf2 signalling pathway in human lymphoblast assessed as increase in Nrf2 protein level at 20 uM measured after 24 hrs by immunoblot analysis; format: cell-based; settings: Lymphoblastoid cell, filed as activator
[14] = molecular target: T1, Nuclear factor erythroid 2-related factor 2 (Homo sapiens); test: Induction of Nrf2 signalling pathway in human lymphoblast assessed as increase in NQO1 mRNA level at 20 uM measured after 24 hrs by RT-qPCR analysis; format: cell-based; settings: Lymphoblastoid cell, filed as activator; how it was run: as §2
[15] = molecular target: T1, Nuclear factor erythroid 2-related factor 2 (Homo sapiens); test: Induction of Nrf2 signalling pathway in human lymphoblast assessed as increase in NQO1 protein level at 20 uM measured after 24 hrs by immunoblot analysis; format: cell-based; settings: Lymphoblastoid cell, filed as activator
[16] = molecular target: T1, Nuclear factor erythroid 2-related factor 2 (Homo sapiens); test: Induction of Nrf2 signalling pathway in ALS patient derived human lymphoblasts harboring SOD1 mutation assessed as increase in HMOX1 mRNA level at 20 uM measured after 24 hrs by RT-qPCR analysis; format: cell-based; settings: Lymphoblastoid cell, filed as activator; how it was run: as §2
[17] = molecular target: T1, Nuclear factor erythroid 2-related factor 2 (Homo sapiens); test: Induction of Nrf2 signalling pathway in human lymphoblast assessed as increase in HMOX1 protein level at 20 uM measured after 24 hrs by immunoblot analysis; format: cell-based; settings: Lymphoblastoid cell, filed as activator
[18] = molecular target: T1, Nuclear factor erythroid 2-related factor 2 (Homo sapiens); test: Activation of Nrf2 transcriptional activity in human SH-SY5Y cells assessed as increase in NQO1 protein levels at 20 uM incubated for 24 hrs by immunoblot analysis; format: cell-based; settings: filed as activator
How it was run: (§4)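 SH-SY5Y cells exposed to 20 μM for 4, 8 and 24 h. […] Densitometry normalized to β-actin. Duplicate, at least twice; one-way ANOVA with Tukey post-test.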

[19] = molecular target: T1, Nuclear factor erythroid 2-related factor 2 (Homo sapiens); test: Activation of Nrf2 transcriptional activity in human SH-SY5Y cells assessed as increase in HMOX1 mRNA expression at 20 uM by RT-qPCR analysis; format: cell-based; settings: filed as activator, time 4-24 hrs, TDE = time-dependent effect; how it was run: as §3
[20] = molecular target: T3, Nuclear factor erythroid 2-related factor 2 (Mus musculus); test: Activation of Nrf2 transcriptional activity in KEAP1-/- mouse embryonic fibroblast cells assessed as increase in HMOX1 mRNA levels at 20 uM measured upto 24 hrs by RT-qPCR analysis; format: cell-based; settings: filed as activator; how it was run: as §1
[21] = molecular target: T1, Nuclear factor erythroid 2-related factor 2 (Homo sapiens); test: Activation of Nrf2 transcriptional activity in human SH-SY5Y cells assessed as increase in HO-1 protein levels at 20 uM incubated for 24 hrs by immunoblot analysis; format: cell-based; settings: filed as activator; how it was run: as §4
[22] = molecular target: T3, Nuclear factor erythroid 2-related factor 2 (Mus musculus); test: Activation of Nrf2 transcriptional activity in KEAP1+/+ mouse embryonic fibroblast cells assessed as increase in NQO1 mRNA levels at 20 uM by RT-qPCR analysis; format: cell-based; settings: filed as activator, time 4-24 hrs, TDE = time-dependent effect; how it was run: as §1
[23] = molecular target: T1, Nuclear factor erythroid 2-related factor 2 (Homo sapiens); test: Induction of Nrf2 signalling pathway in ALS patient derived human lymphoblasts harboring SOD1 mutation assessed as increase in NQO1 protein level at 20 uM measured after 24 hrs by immunoblot analysis; format: cell-based; settings: Lymphoblastoid cell, filed as activator

T2 sequence (P02768 whole entry): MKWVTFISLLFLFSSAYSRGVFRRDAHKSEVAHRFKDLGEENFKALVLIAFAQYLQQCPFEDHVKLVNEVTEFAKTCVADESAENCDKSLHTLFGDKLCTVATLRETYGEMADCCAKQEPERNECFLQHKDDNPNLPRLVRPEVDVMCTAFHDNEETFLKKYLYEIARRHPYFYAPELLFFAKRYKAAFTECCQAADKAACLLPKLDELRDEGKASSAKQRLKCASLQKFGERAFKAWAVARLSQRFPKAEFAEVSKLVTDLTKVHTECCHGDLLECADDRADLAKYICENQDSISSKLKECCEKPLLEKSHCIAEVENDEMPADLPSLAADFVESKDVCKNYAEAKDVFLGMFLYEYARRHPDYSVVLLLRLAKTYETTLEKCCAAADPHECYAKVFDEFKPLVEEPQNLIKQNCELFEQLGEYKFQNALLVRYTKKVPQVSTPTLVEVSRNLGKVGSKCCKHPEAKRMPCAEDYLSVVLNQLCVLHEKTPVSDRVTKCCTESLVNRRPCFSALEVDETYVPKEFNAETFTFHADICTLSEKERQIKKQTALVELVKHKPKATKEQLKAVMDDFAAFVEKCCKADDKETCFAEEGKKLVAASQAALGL
Sequence of Rho-associated protein kinase 2 (O75116 whole entry): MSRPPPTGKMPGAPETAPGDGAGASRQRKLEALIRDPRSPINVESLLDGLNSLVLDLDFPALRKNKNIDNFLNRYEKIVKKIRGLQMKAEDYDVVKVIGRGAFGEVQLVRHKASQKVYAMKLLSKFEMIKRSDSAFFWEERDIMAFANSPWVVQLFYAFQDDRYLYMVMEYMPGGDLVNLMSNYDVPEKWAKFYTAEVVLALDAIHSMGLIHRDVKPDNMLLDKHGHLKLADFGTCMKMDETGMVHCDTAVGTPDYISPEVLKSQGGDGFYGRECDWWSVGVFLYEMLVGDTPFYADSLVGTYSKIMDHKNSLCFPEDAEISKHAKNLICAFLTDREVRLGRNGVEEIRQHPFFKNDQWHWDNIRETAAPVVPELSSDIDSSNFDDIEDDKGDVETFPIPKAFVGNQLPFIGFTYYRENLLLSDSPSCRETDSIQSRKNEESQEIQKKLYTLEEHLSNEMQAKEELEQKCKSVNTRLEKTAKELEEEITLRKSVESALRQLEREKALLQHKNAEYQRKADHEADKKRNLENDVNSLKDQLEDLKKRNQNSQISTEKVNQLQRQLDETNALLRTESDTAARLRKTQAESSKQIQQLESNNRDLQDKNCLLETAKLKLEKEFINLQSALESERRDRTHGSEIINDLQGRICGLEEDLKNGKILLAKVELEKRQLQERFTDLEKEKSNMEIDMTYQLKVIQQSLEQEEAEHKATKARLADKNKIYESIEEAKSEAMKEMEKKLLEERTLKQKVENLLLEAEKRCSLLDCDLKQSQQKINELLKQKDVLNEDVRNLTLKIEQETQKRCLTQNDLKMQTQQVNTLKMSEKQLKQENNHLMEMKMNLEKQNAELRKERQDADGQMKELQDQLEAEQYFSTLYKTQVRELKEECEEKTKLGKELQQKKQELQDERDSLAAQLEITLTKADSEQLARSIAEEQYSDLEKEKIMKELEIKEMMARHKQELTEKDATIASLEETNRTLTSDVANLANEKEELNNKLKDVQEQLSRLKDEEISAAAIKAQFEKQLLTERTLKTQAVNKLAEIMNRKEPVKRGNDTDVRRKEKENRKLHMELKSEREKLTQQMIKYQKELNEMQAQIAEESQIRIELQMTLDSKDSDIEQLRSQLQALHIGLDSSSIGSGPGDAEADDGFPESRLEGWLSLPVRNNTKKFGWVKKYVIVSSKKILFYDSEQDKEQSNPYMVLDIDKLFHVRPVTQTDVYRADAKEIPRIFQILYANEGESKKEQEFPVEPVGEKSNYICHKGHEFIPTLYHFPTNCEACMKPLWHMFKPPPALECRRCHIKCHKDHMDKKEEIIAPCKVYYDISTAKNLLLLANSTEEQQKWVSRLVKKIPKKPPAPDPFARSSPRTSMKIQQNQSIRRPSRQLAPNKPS
Sequence of Keap1/Nrf2 (Homo sapiens) (Q14145 whole entry, looked up, one chain of several): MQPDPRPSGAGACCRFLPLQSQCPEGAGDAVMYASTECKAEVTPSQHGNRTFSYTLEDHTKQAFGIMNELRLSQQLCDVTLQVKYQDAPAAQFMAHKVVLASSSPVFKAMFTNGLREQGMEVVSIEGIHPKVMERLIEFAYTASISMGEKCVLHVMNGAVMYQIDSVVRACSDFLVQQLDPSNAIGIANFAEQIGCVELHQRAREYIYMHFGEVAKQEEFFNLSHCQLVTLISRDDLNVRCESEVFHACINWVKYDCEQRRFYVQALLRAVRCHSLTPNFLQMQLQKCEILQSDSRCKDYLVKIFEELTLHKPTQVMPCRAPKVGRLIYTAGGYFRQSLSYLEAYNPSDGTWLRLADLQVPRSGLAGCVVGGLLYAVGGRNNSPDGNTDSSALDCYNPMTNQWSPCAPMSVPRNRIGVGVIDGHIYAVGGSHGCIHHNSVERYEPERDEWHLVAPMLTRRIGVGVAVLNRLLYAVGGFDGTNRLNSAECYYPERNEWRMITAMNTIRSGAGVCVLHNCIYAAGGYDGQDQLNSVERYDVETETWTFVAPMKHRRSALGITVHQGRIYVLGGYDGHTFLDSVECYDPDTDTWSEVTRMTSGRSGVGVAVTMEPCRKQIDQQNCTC

Activity [1]: Dde
SMILES: O=C(/C=C/c1ccc(O)c(O)c1)N1CCCN(S(=O)(=O)c2cccc3cnccc23)CC1
Selectivity ratio (Homo sapiens): 5.2

IC50 [2]: > 10 µM
SMILES: COc1cc(CCC(=O)N2CCN(S(=O)(=O)c3cccc4cnccc34)CC2)ccc1O

KSV (Albumin [3]): 1.68 10^5L/mol
Activity [4]: Tde
Activity [5]: Active
deltaT [6]: 0.2 °C
ka (Albumin [7]): 7.94 10^5L/mol
Activity [8]: Active
Activity [9]: Active
Activity [10]: Active
CLint [11]: 15.3 µL/min/mg
Activity [1]: Dde
Activity [12]: Tde
Activity [13]: Active
Activity [14]: Active
Activity [15]: Active
Activity [16]: Active
Activity [17]: Active
Activity [18]: Active
Activity [19]: Tde
Activity [20]: Active
Activity [21]: Active
Activity [22]: Tde
Activity [23]: Active
SMILES: O=C(CCc1ccc(O)c(O)c1)N1CCCN(S(=O)(=O)c2cccc3cnccc23)CC1
Selectivity ratio (Homo sapiens): 1.4

Activity [1]: Dde
SMILES: O=C(CCc1ccc(O)c(O)c1)N1CCN(S(=O)(=O)c2cccc3cnccc23)CC1
Selectivity ratio (Homo sapiens): 46.9
